A selection: hits, their analogues and other compounds. The true share with any hit is near 3.1%.
FN deposit inh = fibronectin deposition inhibition. AH1F fibroblasts, Alexa488-fibronectin deposition fluorescence, overnight. inhibition, % at 12.6 µM. actives 0.086% (n = 350,000);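 active means mean inhibition across replicates of 30% or more, regardless of how many single replicates reach that level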;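 further: positive control wells lacked labelled fibronectin entirely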
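material = AH1F fibroblast monolayer depositing Alexa488-labelled fibronectin into matrix | amount = 10000 AH1F cells/well | buffer or medium = DMEM plus 2% serum, read in PBS | incubation = 1 h cell adhesion before compound, then overnight fibronectin incubation | detection = fluorescence at 485 nm excitation, 525 nm emission | evaluation = percent inhibition as loss of matrix-bound fibronectin fluorescence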
PAX8 inh HTS = inhibitors of PAX8 transcriptional activity in RMG-I cells | RMG-I TPO-luciferase reporter, SteadyGlo, 24 h | inhibition, % at 12.6 µM | actives 1.2% (n = 360,000) | AID 652154;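 active means mean replicate inhibition at least 60% with every replicate also reaching 60%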;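 further: luciferase light reporting Pax8 driven TPO promoter activity; plate controls were median of neutral control wells for no effect and mitoxantrone controls for full effect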
EWS-Fli block = inhibitors of EWS/Fli oncoprotein transcriptional activity | AID 651661 | inhibition, % at 12.6 µM | A673 NR0B1-luciferase reporter, viability-normalised | actives 0.67% (n = 350,000);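 active means mean inhibition of at least 50% after viability correction, with every replicate also passing that limit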;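 further: firefly luciferase signal divided by Alamar Blue viability fluorescence both relative to DMSO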
PGC1a acetyl inh = PGC1a acetylation modulation, inhibitor mode | actives 0.17% (n = 350,000) | inhibition, % at 15.6 µM | U2OS PGC1a acetylation, AlphaScreen anti-acetyl-lysine; with virally co-expressed GCN5 acetyltransferase | AID 651687;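 active means every replicate shows inhibition of at least 40%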;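 further: 0% = neutral control wells and 100% = positive control wells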
FGF22 binding = FGF22 (human) thermal shift binding; recombinant FGF22 thermal shift, SYPRO orange fluorescence; percent of sucrose octasulfate shift, DMSO zero; activity (Tm shift, normalised), % at 9.99 µM; actives 1.5% (n = 340,000); AID 651658;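 active means mean Tm shift, scaled 0 neutral to 100 positive control, at about 1.3% or above, every replicate too, limit read from the data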
Target sequence (Q9HCT0 whole entry, looked up): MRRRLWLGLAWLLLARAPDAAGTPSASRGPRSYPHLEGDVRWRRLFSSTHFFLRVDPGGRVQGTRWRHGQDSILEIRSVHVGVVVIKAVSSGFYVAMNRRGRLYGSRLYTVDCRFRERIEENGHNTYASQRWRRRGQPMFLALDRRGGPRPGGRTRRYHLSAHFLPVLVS
HIV Env fusion = HIV envelope-mediated fusion inhibition. HeLa-JRFL Env/CEM21 cell fusion, luciferase. AID 651610. inhibition, % at 12.3 µM. actives 1.1% (n = 360,000);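 active means mean replicate inhibition score of at least 50 and every replicate individually at or above 50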;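 further: 0% = plate neutral controls and 100% = maraviroc near 300 nM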
Active calls of the source: *; x = not tested or not shown; [ ] = another dose, or the depositor's remark.

SMILES | FN deposit inh | PAX8 inh HTS | EWS-Fli block | PGC1a acetyl inh | FGF22 binding | HIV Env fusion
C[C@H]1CN([C@@H](C)CO)C(=O)c2cccc(NS(=O)(=O)c3ccc(Cl)cc3)c2O[C@@H]1CN(C)C(=O)Nc1ccc2c(c1)OCO2 | 1.4 | -13.7 | -16.1 | 8.4 | -0.2 | 10.9[16.7 µM]
CC(=O)N(C)C[C@H]1Oc2cc(-c3cccc(F)c3)ccc2S(=O)(=O)N([C@H](C)CO)C[C@H]1C | 2.0 | 6.9 | 9.4 | -9.5 | 0.2 | 10.3[16.7 µM]
c1ccc(CSc2nnc([C@@H]3CCCN3)o2)cc1 | 9.1 | x | x | x | x | 93.7*
O=C(C[C@@H]1CC[C@@H](NC(=O)Cc2cccnc2)[C@@H](CO)O1)NCc1ccc2c(c1)OCO2 | 4.4 | 6.7 | 0.1 | -1.6 | -0.1 | 23.8[16.7 µM]
O=C(/C=C/c1cccc(C(F)(F)F)c1)Nc1cccc(C(F)(F)F)c1 | x | x | x | -5.7 | x | x
CS(=O)(=O)c1ccc(S(=O)CC(=O)OCc2ccccc2)c([N+](=O)[O-])c1 (stereo unspecified) | -0.1 | 107.1* | 64.4* | x | 0.3 | -175.0
COc1ccc(S(=O)(=O)Nc2ccc3c(c2)CC(=O)N([C@H](C)CO)C[C@H](C)[C@@H](CN(C)Cc2ccc(-c4ccccc4)cc2)O3)cc1 | x | 75.6* | -3.2 | -17.9 | -0.2 | -13.0[16.7 µM]
COc1ccc(CN(C)C[C@H]2OCCCC[C@@H](C)Oc3ccc(NC(=O)Nc4cccc5ccccc45)cc3C(=O)N([C@H](C)CO)C[C@H]2C)cc1 | x | 21.9 | 71.8* | -4.2 | 1.0 | -12.2[16.7 µM]
COc1ccc(OC(F)(F)F)cc1CC1(C)C(=O)Nc2ccc(S(=O)(=O)NC3CCCCC3)cc21 (stereo unspecified) | -9.0 | 11.6 | 1.2 | -38.0 | 0.4 | 88.0*
CNC[C@H]1Oc2ccc(NS(=O)(=O)c3c(C)noc3C)cc2CC(=O)N([C@H](C)CO)C[C@@H]1C | -4.9 | -12.0 | -6.4 | 10.3 | -0.3 | -33.2[16.7 µM]
C[C@@H]1CN([C@@H](C)CO)C(=O)c2cc(NC(=O)CCCCCC(=O)Nc3ccccc3N)ccc2O[C@@H]1CN(C)S(C)(=O)=O | x | -5.9 | 11.3 | -10.6 | 0.0 | x
COc1cccc(/C=C(/C(=O)OCC(=O)NC2CCCCCCC2)c2ccccc2)c1 | -1.0 | 23.4 | -6.1 | x | 0.1 | 17.8
CCc1ccccc1-n1c(SCC(=O)N2CCCC2)nc2[nH]ncc2c1=O | 8.8 | -2.4 | 10.7 | -12.8 | 43.7* | 5.4
CCCCCCN(C(=O)CCCCCN1C(=O)NC(c2ccc(-c3ccccc3)cc2)C(C(=O)OCc2ccccc2)=C1C)C(C(=O)NCCCC)C1CCCCC1 (stereo unspecified) | 0.2 | -6.0 | -0.3 | x | 0.1 | 22.6
COc1ccc(NC(=O)Nc2ccc3c(c2)C(=O)N([C@H](C)CO)C[C@@H](C)[C@H](CN(C)C(=O)NC2CCCCC2)OCCCC[C@H](C)O3)cc1 | x | 47.5 | 17.1 | -13.3 | 14.7* | 12.4[16.7 µM]
C[C@@H]1CCCCO[C@@H](CN(C)Cc2ccc(Cl)c(Cl)c2)[C@H](C)CN([C@@H](C)CO)C(=O)c2cc(NS(=O)(=O)c3ccc(Cl)cc3)ccc2O1 | -0.1 | 104.2* | 9.1 | -21.6 | 0.6 | -24.7[16.7 µM]
CCOC(=O)CSc1ccc2ccccc2n1 | x | -15.7 | -18.3 | 1.7 | 43.4* | -1.2
C[C@@H]1CN([C@@H](C)CO)C(=O)c2cccc(NS(C)(=O)=O)c2O[C@@H]1CN(C)Cc1ccc2c(c1)OCO2 | x | -15.3 | x | 2.9 | -0.6 | 10.0[16.7 µM]
COC(=O)c1cccc(NC(=O)c2cc3ccccc3o2)c1 | -2.2 | -95.6 | 84.5* | -5.2 | 0.0 | -147.8
C[C@@H]1CN([C@@H](C)CO)C(=O)c2cc(NS(C)(=O)=O)ccc2O[C@@H](C)CCCCO[C@@H]1CN(C)C(=O)Nc1ccccc1 | 2.5 | -0.3 | -7.1 | -6.9 | -0.1 | 16.1[16.7 µM]
C=C(C)CSc1cc(C)nc2c(-c3ccccc3)c(C)nn12 | 0.2 | 25.4 | 12.2 | 3.9 | 0.0 | 61.1*
O=C(Nc1ccc(F)cc1F)c1csc(-c2ccccc2)n1 | 2.7 | -13.7 | -18.2 | -8.2 | 0.0 | -22.3
COc1ccc(C#Cc2ccc3c(c2)[C@]2(C(=O)N3)[C@H](c3ccc(O)cc3)N3[C@H](c4ccccc4)[C@H](c4ccccc4)OC(=O)[C@H]3[C@@H]2C(=O)N2CCc3cc(OC)c(OC)cc3C2)cc1 | x | 4.1 | -2.9 | 3.8 | 1.2 | 2.6[16.7 µM]
CCN(Cc1ccccc1)C(c1cccs1)c1nnnn1C1CCCCC1 (stereo unspecified) | -7.3 | x | x | -1.3 | x | 96.4*
Cc1ccc(-c2csc(Nc3ccc(S(N)(=O)=O)cc3)n2)o1 | x | -7.7 | -21.6 | 2.3 | 42.9* | 12.4
